The text below walks through data of ChEMBL document CHEMBL1134785, “Synthesis and biological evaluation of prostaglandin-F alkylphosphinic acid derivatives as bone anabolic agents for the treatment of osteoporosis” (J Med Chem, 2001).

In assay [1] the test system is Rattus norvegicus. Put plainly: Bone Volume /Tissue Volume (%)measured Histomorphometrically after a dose of 6000 ug/kg in proximal tibial metaphysis. It counts as functional. An outline of the steps:
(§1)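 Proximal tibial metaphysis, 1 to 4 mm distal to the growth plate–metaphyseal junction, assessed by histomorphometry in 6-month-old female rats. Rats were ovariectomized (OVX) 60 days before dosing, then given daily injections for 60 days. Fluorochrome labels were xylenol orange 90 mg/kg before treatment and calcein 10 mg/kg at 14 and 4 days before sacrifice. Groups were compared with vehicle by ANOVA plus LSD test.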

The test system of assay [2] is Rattus norvegicus. Put plainly: Endosteal mineralizing surface measured Histomorphometrically after a does of 6000 ug/kg in Tibial Diaphysis. It counts as functional.
The subject of assay [3] is Rattus norvegicus. Put plainly: Connectivity density measured using micro Computed Tomography(CT) after a dose of 6000 ug/kg in Vertebral Bone. Format: functional. The gist of the method:
(§2)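 Micro-CT of the fifth lumbar vertebra, measuring cancellous bone volume and architecture. Rats were 6 months old, OVX 60 days before treatment, then dosed daily for 60 days. Test-agent doses were 10–3000 µg/kg, given as a once-daily subcutaneous injection; 6 mg/kg/day was given to the positive-control group. Groups were compared with vehicle by ANOVA plus LSD test.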

In assay [4] the test system is Rattus norvegicus. Nature of the assay: Endosteal eroded surface measured Histomorphometrically after a dose of 6000 ug/kg in Tibial Diaphysis. It counts as functional. The gist of the method:
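Tibial histomorphometry in 6-month-old rats, OVX 60 days before treatment, then daily injection for 60 days. Vehicle was acetate-buffered saline with methylcellulose and polyoxyethylenesorbitan monooleate. Rats received xylenol orange 90 mg/kg before treatment and calcein 10 mg/kg at 14 and 4 days pre-sacrifice. Rats were killed by cardiac puncture under ketamine/xylazine. Groups were compared with vehicle by ANOVA plus LSD test.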

For assay [5], the system named is Rattus norvegicus. Put plainly: Bone Formation rate/tissue vol measured Histomorphometrically after a does of 6000 ug/kg in proximal tibial metaphysis. It counts as functional. The gist of the method:
as §1

Assay [6] deals with Rattus norvegicus. Nature of the assay: Mineralizing apposition measured Histomorphometrically after a dose of 6000 ug/kg in […]. It counts as functional.
The test system of assay [7] is Rattus norvegicus. Nature of the assay: Mineral surface/bone surface measured Histomorphometrically after a dose of 6000 ug/kg in proximal tibial metaphysis. It counts as functional. The gist of the method:
(§3)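 Positive-control arm: rats ovariectomized at six months, then from day 60 given PGE2 at 6 mg/kg/day for 60 days. Labels were xylenol orange 90 mg/kg before treatment and calcein 10 mg/kg 14 and 4 days before sacrifice. The tibia was read by fluorescent-light histomorphometry; metaphysis region 1–4 mm distal to the growth plate junction.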

Assay [8] deals with Rattus norvegicus. Nature of the assay: Mineral apposition measured Histomorphometrically after a dose of 6000 ug/kg in proximal tibial metaphysis. It counts as functional. An outline of the steps: as §3
Assay [9] has as its system Rattus norvegicus. Nature of the assay: Derived trabecular thickness measured using micro Computed Tomography(CT) after a dose of 6000 ug/kg in Vertebral Bone. It counts as functional, Trabecula. The gist of the method: as §2
In assay [10] the test system is Rattus norvegicus. Nature of the assay: Trabecular no measured Histomorphometrically after a dose of 6000 ug/kg in proximal tibial metaphysis. Format: functional, Trabecula. An outline of the steps: (§4)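 A positive-control group of ovariectomized rats was injected daily at 6 mg/kg/day for 60 days, beginning 60 days post-surgery. Fluorochrome labels were xylenol orange (90 mg/kg) before treatment and calcein (10 mg/kg) 14 and 4 days before sacrifice. Histomorphometry covered the proximal tibial metaphysis 1-4 mm below the growth plate-metaphyseal junction.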

Assay [11] concerns Rattus norvegicus. Nature of the assay: Bone Formation rate/bone measured Histomorphometrically after a dose of 6000 ug/kg in proximal tibial metaphysis. It counts as functional. The gist of the method:
as §1

Assay [12] has as its system Rattus norvegicus. Nature of the assay: Directly measured thickness measured using micro Computed Tomography(CT) after a dose of 6000 ug/kg in Vertebral Bone. It counts as functional. The gist of the method:
as §2

Assay [13] relates to Rattus norvegicus. Put plainly: Periosteal mineralizing surface measured Histomorphometrically after a does of 6000 ug/kg in Tibial Diaphysis. It counts as functional. The gist of the method: (§5)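 A positive-control group of ovariectomized rats was injected daily at 6 mg/kg/day for 60 days, starting 60 days after surgery. Xylenol orange (90 mg/kg) was given before treatment and calcein (10 mg/kg) 14 and 4 days before sacrifice. Tibiae were read by fluorescent-light histomorphometry.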

Assay [14] has as its system Rattus norvegicus. Nature of the assay: Bone Volume /Tissue Volume (%)measured using micro Computed Tomography(CT) after a dose of 6000 ug/kg in Vertebral Bone. Format: functional. An outline of the steps: as §2
Assay [15] has as its system Rattus norvegicus. Put plainly: Trabecular thickness measured Histomorphometrically after a dose of 6000 ug/kg in proximal tibial metaphysis. Format: functional, Trabecula. The gist of the method: as §4
The test system of assay [16] is Rattus norvegicus. Put plainly: Derived trabecular no measured using micro Computed Tomography(CT) after a dose of 6000 ug/kg in Vertebral Bone. Format: functional, Trabecula. The gist of the method: as §2
Assay [17] deals with Rattus norvegicus. Put plainly: Marrow area measured Histomorphometrically after a dose of 6000 ug/kg in Tibial Diaphysis. It counts as functional.
For assay [18], the system named is Rattus norvegicus. Put plainly: Tissue area measured Histomorphometrically after a dose of 6000 ug/kg in Tibial Diaphysis. It counts as functional. An outline of the steps:
as §5

For `CCCCC[C@H](O)/C=C/[C@H]1[C@H](O)CC(=O)[C@@H]1C/C=C\CCCC(=O)O` [DINOPROSTONE], the Activity in the assay on Rattus norvegicus [1] turned out to be 11.65%; with Rattus norvegicus [5], 45.62%; with Rattus norvegicus [7] it was 36.23%; in the assay with Rattus norvegicus [11], 394.7%; in the assay with Rattus norvegicus [14] it was 43.79%. In the assay with Rattus norvegicus [2], the Endosteal mineralizing surface was determined as 61.22%. In the assay on Rattus norvegicus [3], this molecule displayed a Connectivity density of 47.81 mm**-3. This molecule registered an Endosteal eroded surface in the assay with Rattus norvegicus [4] of 0.79%. In addition, the Mineralizing apposition rate with Rattus norvegicus [6] was determined as 1.33 µm/day. In the assay with Rattus norvegicus [8], this molecule had a Mineral apposition rate of 1.19 µm/day. This molecule also registered a Derived trabecular thickness in the assay on Rattus norvegicus [9] of 95.1 µm. The same molecule gave a Trabecular no. with Rattus norvegicus [10] of 1.76. In the assay with Rattus norvegicus [12], this molecule yielded a Directly measured thickness of 149 µm. This molecule also displayed a Periosteal mineralizing surface with Rattus norvegicus [13] of 58.37%. The Trabecular thickness in the assay with Rattus norvegicus [15] came out at 66.14. The Derived trabecular number with Rattus norvegicus [16] was 4.6 1/mm. For the same molecule, the Marrow area in the assay on Rattus norvegicus [17] turned out to be 0.76 mm. This molecule also came in with a Tissue area in the assay with Rattus norvegicus [18] of 5.22 mm.
